Screening data deposited in PubChem BioAssay by several laboratories.
Compounds with a hit are over-represented: about 2.3% of the library has one in this group of screens.
CRFR2-BP antag – blocks CRF-induced signaling of the CRF-BP/CRF-R2 complex | HEK293 CRF-R2/CRF-BP, CRF-induced calcium fluorescence | inhibition, % at 11.8 µM | hit rate 0.59% among 350,000 | AID 588475;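 active = inhibition of the ligand-induced calcium signal above about 50% at the single tested concentration, limit read from the data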
CSN deneddyl inh – blocks human CSN-mediated cullin deneddylation; inhibition, % at 12.5 µM; hit rate 0.38% among 360,000; Purified CSN, SCF-Nedd8-OG deneddylation, fluorescence polarization; AID 651999; Q92905;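 active = pattern-corrected inhibition above about 35%, with an unprinted fluorescence ratio check between 0.5 and 1.5, limit read from the data, passing the limit was not always enough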
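Assay system: Purified human Csn5 enzyme expressed in HEK293T cells | Amount: Enzyme 0.24 nM | Measured by: Fluorescence polarization readout | Medium: Tris/NaCl/DTT buffer, pH 7.5 | Compound dosing: One concentration, 12.5 µM, 0.25% DMSO | Times: 90 min incubation of compound, enzyme and substrate at room temperature | Control set: no-enzyme wells high, enzyme-with-substrate wells low | Read-out: % inhibition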
HNF4A DNA FP – change in binding of human HNF4 alpha to DNA; hit rate 0.3% among 360,000; HNF4a-FITC DNA binding, fluorescence polarization, 1 h; AID 1224865; activity change, % at 10 µM; in the data active = activity change above about 30%, passing the limit was not always enough
Rpn11 inh – inhibitors of human proteasome Rpn11; human 26S proteasome, Ub4-pepOG fluorescence polarization; 20S core pre-blocked with epoxomicin; hit rate 0.59% among 360,000; O00487; AID 588493; calls only at 20 µM;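 active = inhibition at 20 µM, scaled to each plate's controls, above about 33%, limit read from the data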
Target sequence (O00487 whole entry, looked up): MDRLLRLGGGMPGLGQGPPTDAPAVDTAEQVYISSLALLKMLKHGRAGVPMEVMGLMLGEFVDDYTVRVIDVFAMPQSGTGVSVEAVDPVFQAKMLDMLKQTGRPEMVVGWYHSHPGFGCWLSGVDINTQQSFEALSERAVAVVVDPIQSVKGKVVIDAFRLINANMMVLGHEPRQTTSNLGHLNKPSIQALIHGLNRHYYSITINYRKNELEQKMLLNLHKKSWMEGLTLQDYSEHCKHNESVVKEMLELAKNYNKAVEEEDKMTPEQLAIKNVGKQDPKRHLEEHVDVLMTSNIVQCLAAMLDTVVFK
CRFBP-R2 agonist – CRF-BP/CRF-R2 complex agonism. activation, % at 13.2 µM. hit rate 0.46% among 350,000. AID 588473. HEK293 CRF-R2/CRF-BP, calcium dye fluorescence (FLIPR); percent of saturating CRF peptide response;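 active = activation of at least 50%, plus an integration ratio under a set limit after plate pattern correction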
TPT1 inh – blocks Candida albicans tRNA 2'-phosphotransferase | inhibition, % at 5 µM | hit rate 0.81% among 300,000 | recombinant caTPT1, FP RNA substrate dephosphorylation | AID 1962;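 active = inhibition above the mean of all tested compounds plus 3 SD, set per screening campaign, cut at about 24% in these data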
TPT1 inh confirm – TPT1 (C. albicans) inhibition, confirmation. hit rate 74% among 2,400. recombinant caTPT1, fluorescence polarization, RNase T1 coupled. shares compounds with TPT1 inh. inhibition, % at 5 µM. AID 2149;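 active = inhibition above the primary screen limit, the mean inhibition of all tested compounds plus 3 SD, cut at about 25% in these data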
RNase T1 counter – RNase T1 inhibition in TPT1 counter-screen; inhibition, % at 5 µM; RNase T1 cleavage, fluorescence polarization, 1536-well; hit rate 83% among 2,400; shares compounds with TPT1 inh; AID 2153;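 active = inhibition above the solvent-only control well mean plus 3 SD, limit set per screening run, cut at about 23% in these data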;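 also: inhibitors block cleavage so intact labeled substrate keeps polarization high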
Target sequence (P00651 whole entry, looked up): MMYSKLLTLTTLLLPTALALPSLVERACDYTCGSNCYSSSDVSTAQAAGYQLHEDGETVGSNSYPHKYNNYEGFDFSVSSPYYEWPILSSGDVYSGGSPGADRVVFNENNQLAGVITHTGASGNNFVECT
Numbers stand for hits; - = inactive; . = not tested or not shown.

SMILES	CRFR2-BP antag	CSN deneddyl inh	HNF4A DNA FP	Rpn11 inh	CRFBP-R2 agonist	TPT1 inh	TPT1 inh confirm	RNase T1 counter
Cc1cccc(C)c1Nc1c(-c2ccc(N3CCOCC3)cc2)nc2ncccn12	-	-	-	-	-	30	34	41
COc1ccc(C2CC(c3cccs3)=NN2C(=S)Nc2ccccc2)cc1OC (stereo unspecified)	-	-	-	-	-	-	.	.
C/C(Cl)=C/CSc1nc2c(c(=O)[nH]c(=O)n2C)n1C(C)C	-	-	-	-	-	25	-	-
O=[N+]([O-])c1ccc(-c2ccc(/C=N/Nc3nc(NCc4ccccc4)nc(N4CCOCC4)n3)o2)cc1	-	-	-	.	56.5	87.1	89.2	92.7
CC(C)(C)c1ccc(C(=O)NNc2cc(N3CCCCC3)nc(N3CCCCC3)n2)cc1	-	-	-	-	-	45	-	-
CC(=O)c1sc2nsc(SCCN3CCCCC3)c2c1N	-	-	-	-	-	-	.	.
Cc1ccc(CNc2ccc3c(c2)OCO3)c(C)c1	.	.	.	.	.	26	-	35
N#CC1=C(N)Oc2cc(N)ccc2C1c1ccc(F)cc1F (stereo unspecified)	-	-	-	.	-	42	33	44
CCOC(=O)c1cc2nc(Nc3ccc(OC)cc3)sc2s1	-	-	-	-	-	39.3	27.2	39.5
O=C(OCCN1C(=O)c2ccccc2C1=O)c1cc(S(=O)(=O)N2CCOCC2)ccc1Cl	-	-	-	-	-	-	.	.
NC1=NC(=O)/C(=C/c2cc(Br)c(O)c(Br)c2)S1	-	-	-	-	-	37.1	49.4	61.7
CCOc1ccc(S(=O)(=O)Nc2nc3ccccc3nc2Nc2ccc(N3CCOCC3)cc2)cc1	-	-	-	-	77.3	28.5	-	-
CCCOP(=O)(OCCC)c1c([N+](=O)[O-])cc(C(F)(F)F)cc1[N+](=O)[O-]	-	-	-	-	-	-	.	.
COC(=O)c1cc2sccc2n1Cc1nc(-c2ccc(OC)cc2)oc1C	-	-	-	-	-	-	.	.
CCOC(=O)c1cc(C#N)c(SCC(N)=O)[nH]c1=O	-	-	-	-	-	31.9	39.8	50.2
COc1cc(/C=C2\CC/C(=C\c3ccc(OCCO)c(OC)c3)C2=O)ccc1OCCO	-	-	-	.	-	107	114	113
CC(C)N1CCc2c(sc(NC(=O)c3ccc(C(=O)c4ccccc4)cc3)c2C(N)=O)C1	-	-	-	-	-	35	31	48
CCN1/C(=C/C=C/C=C/C=C/c2sc3ccccc3[n+]2CC)Sc2ccccc21	-	-	60	-	-	30	-	29
Cc1ccc(S(=O)(=O)c2c(N)n(Cc3ccco3)c3nc4ccccc4nc23)cc1	-	-	-	-	-	27	-	29
C=CCn1c(=O)/c(=C2/Sc3ccccc3N2CC)s/c1=C1/C(=O)NN=C1C	.	.	.	.	.	44	48	59
CCCN(CC(=O)Nc1ccccc1OC)C(=O)c1ccc(S(=O)(=O)NCc2ccco2)cc1	-	-	-	-	-	.	.	.
CCOC(=O)COc1nc(-c2ccco2)cc(-c2ccco2)c1C#N	-	-	-	-	-	-	.	.
CCOC(=O)c1ccc2c(c1)nc(SCC(=O)c1cc3ccccc3o1)n2CC	-	-	-	-	-	33	-	24
COc1ccc(CC(=O)N(C)Cc2ccc(C(C)(C)C)cc2)cc1S(=O)(=O)N1CCOCC1	-	-	-	-	-	-	.	.
COc1ccc(/C=N/Nc2ccc(C(F)(F)F)cc2[N+](=O)[O-])cc1	-	-	-	-	-	62	-	-
SMILES	CRFR2-BP antag	CSN deneddyl inh	HNF4A DNA FP	Rpn11 inh	CRFBP-R2 agonist	TPT1 inh	TPT1 inh confirm	RNase T1 counter
CCn1nc(C(=O)Nc2ccc(S(=O)(=O)Nc3nccs3)cc2)c2ccccc2c1=O	-	-	-	-	-	30.6	53.6	70.8
O=C(/C=C/c1ccnc2ccccc12)c1cccs1	-	-	-	-	-	-	.	.
CNS(=O)(=O)c1cccc(C(=O)NCC2(N3CCOCC3)CCCCC2)c1	-	-	-	-	-	-	.	.
CC(=O)N/N=C(\C)CCc1ccccc1	-	-	-	-	-	-	.	.
COc1ccc(C2(C)NC(=O)N(CC(=O)Nc3cccnc3Cl)C2=O)cc1 (stereo unspecified)	-	-	-	-	-	-	.	.
O=C(Nc1ccc(S(=O)(=O)Nc2nccs2)cc1)c1cnc(Cl)c(Cl)c1	-	-	-	-	-	32.9	30.8	47.6
COc1ccc(NC(=O)CNC(=O)Cn2c(C)cc3ccccc3c2=O)c(OC)c1	-	-	-	-	-	-	.	.
Cc1oc(-c2ccccc2)cc1C(=O)Nc1cccc2ccccc12	-	-	-	-	-	-	.	.
Cc1cccc(NC(=O)c2ccc(NCCc3ccccc3)c([N+](=O)[O-])c2)c1	-	89	-	.	-	46	111	133
CSc1nc(-c2ccccc2)nc(SC)c1C(C)=O	-	-	-	-	-	26.3	-	-
COc1ccc(C2=C/C(=C\c3ccccc3OC(C)=O)C(=O)O2)cc1	-	-	-	-	-	-	.	.
Cc1ccccc1NC1=NC(C)(C)N=C(N)N1	-	-	-	-	-	-	.	.
CCOC(=O)CCSc1nc(C)cc(C(F)(F)F)c1C#N	-	37.9	-	.	-	24.8	32.7	43.9
Cc1ccccc1CN1CCC(n2nccc2NC(=O)CCCc2ccccc2)CC1	-	-	-	-	-	-	.	.
CN(C)CCCN1C(=O)C(=O)/C(=C(/O)c2ccncc2)C1c1ccccc1 (stereo unspecified)	-	-	-	-	-	-	.	.
CC(=Nc1ccc(Br)cc1)c1sc2ccccc2c1O	-	-	-	-	-	78	88	95
CCOC(=O)/C(C#N)=C\C=C1C=CN(C)C=C1	-	-	-	.	-	158	173	167
O=C(CSc1nc2c([nH]c3ccccc32)c(=O)n1-c1ccccc1)N1CCOCC1	-	-	-	-	-	-	.	.
CC(=O)OCC1OC(n2c3c(cc(C#N)c2=S)CCCC3)C(OC(C)=O)C(OC(C)=O)C1OC(C)=O (stereo unspecified)	-	-	-	-	-	.	.	.
Cc1ccc(S(=O)(=O)N(CC(=O)N/N=C/c2cccc3c2OCCO3)c2ccccc2F)cc1	-	-	-	-	-	-	.	.
S=C1Nc2ccccc2CS1	-	-	-	-	-	.	.	.
COc1ccc(CCN2Cc3c(N)cccc3C2=O)cc1OC	-	-	-	-	-	-	.	.
O=C(OCCN1C(=O)c2cccc3c(N4CCOCC4)ccc(c23)C1=O)c1ccc(Cl)cc1Cl	-	-	-	-	176	59	64	70
CCCCCC(O)CCC(=O)NNC1=CC(=O)CC(C)(C)C1 (stereo unspecified)	-	-	-	-	-	69	-	-
Cc1cc(C=O)c(C)n1-c1cccc(C(=O)O)c1	-	-	-	-	-	-	.	.
